“Also recorded” adds a separate entry of the source. Non-standard residues stand in square brackets, D forms with d. Residues, ends and D or L forms follow the SMILES beside them. ξ: configuration not given here. *: point of attachment. X1 = COc1cc(N=Nc2ccccc2[N+](=O)[O-])c(C)cc1N=Nc1ccc(N(C)CCCC(=O)*)cc1; X2 = O=C(O)c1cc(C(=O)*)ccc1-c1c2ccc(=O)cc-2oc2cc(O)ccc12; X3 = O=P(O)(O)C(O)(CCN*)P(=O)(O)O; ξH = NC(Cc1c[nH]cn1)C(=O)O; ξQ = NC(=O)CCC(N)C(=O)O; ξP = O=C(O)C1CCCN1; βAla = NCCC(=O)O
What was measured:
[1] = ref [14]; cited from earlier work
Ctsk [2] = molecular target: T1, Ctsk (Homo sapiens, UniProt P43235); experiment: Kinetics of Ctsk-catalyzed OFS-1 activation in solution; format: biochemical
T1 sequence (P43235 115-329): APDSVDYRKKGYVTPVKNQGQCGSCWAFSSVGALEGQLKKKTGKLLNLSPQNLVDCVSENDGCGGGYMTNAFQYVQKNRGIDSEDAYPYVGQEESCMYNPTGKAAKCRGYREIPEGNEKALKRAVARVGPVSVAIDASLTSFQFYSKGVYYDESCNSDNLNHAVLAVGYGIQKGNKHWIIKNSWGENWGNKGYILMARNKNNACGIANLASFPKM

Ctsk [3] = molecular target: T1, Ctsk; format: biochemical
Procedure, shortened: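 Probe kept in solution at pH 7 with 20 nM initial human Ctsk. Ctsk inhibitor added to the assay mixture at 0, 1, 5, 10, 30, 50 or 100 nM (n = 3). Fluorescence followed over time through a 2 h incubation, with an enzyme-free control.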

[4] = system: RPMI-8226-Luc human multiple myeloma cells engrafted in NSG/BLT humanized mice; experiment: In vivo fluorescence imaging of multiple myeloma-induced osteolysis; parameters: species or system mouse
Procedure, shortened: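 NSG mice were co-grafted with human CD34+ hematopoietic stem cells, liver and thymus and irradiated (NSG/BLT). RPMI-8226-Luc cells (15×10^6 per mouse, 100 μL) were given by tail vein; controls received vehicle. Seven days later, 100 μL of 50 μM OFS-1 was injected retro-orbitally. In vivo fluorescence and bioluminescence imaging was done 3, 4 and 5 wk after cell injection, plus ex vivo micro-CT. Control n = 1, myeloma mice n = 3.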

Ctsk [5] = molecular target: T1, Ctsk; experiment: Ctsk-induced fluorogenesis of OFS-1 pre-adsorbed on HAp with/without odanacatib; format: biochemical; settings: HAp treated overnight with 0.5 μM OFS-1 in 50 mM acetate pH 5.5, washed; 20 nM Ctsk, 37 °C, 2 h
Procedure, shortened: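 […] (HAp)-coated polystyrene wells soaked overnight in probe in acetate buffer, then washed repeatedly with water to remove unbound probe. Wells covered with human Ctsk, with Ctsk inhibitor at 0, 1, 5, 10, 30, 50 or 100 nM (n = 3). Fluorescence read at 1 min intervals in a plate reader at 37 °C.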

[6] = Adsorption on hydroxyapatite and bone mineral
[7] = system: osteoclasts co-cultured with RPMI-8226-Luc human multiple myeloma cells; experiment: Activation of OFS-1 on HAp by osteoclasts co-cultured with RPMI-8226-Luc cells; format: cell-based
Procedure, shortened: (§1)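 HAp […]-coated polystyrene wells were pre-treated with 5.0 μM OFS-1 and washed with PBS. They were then seeded with human osteoclasts, alone or co-cultured with RPMI-8226-Luc myeloma cells, with or without 30 nM odanacatib. Wells were imaged by bright-field and fluorescence microscopy (time-lapse video) for 24 h at 37 °C to record resorption pits and probe fluorescence.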

human osteoclasts = experiment: Activation of OFS-1 adsorbed on HAp by resorbing human osteoclasts; format: cell-based
Procedure, shortened: as §1

[8] = OFS-1 fluorescence in water without enzyme; format: physicochemical; settings: 10 μM OFS-1 in water, 48 h, 37 °C
Ctsk [9] = molecular target: T1, Ctsk; settings: cited from earlier work
Ctsk [10] = molecular target: T1, Ctsk; settings: reported value; ref [25]; cited from earlier work

NCCCC(O)(P(=O)(O)O)P(=O)(O)O [alendronate]
bone-affinity [1]: high bone-affinity

COc1cc(N=Nc2ccccc2[N+](=O)[O-])c(C)cc1N=Nc1ccc(N(C)CCCC(=O)NCC(=O)NC(Cc2c[nH]cn2)C(=O)N2CCCC2C(=O)NCC(=O)NCC(=O)N2CCCC2C(=O)NC(CCC(N)=O)C(=O)NCC(=O)NCCC(=O)N[C@@H](CCCCNC(=O)c2ccc(-c3c4ccc(=O)cc-4oc4cc(O)ccc34)c(C(=O)O)c2)C(=O)NCCC(O)(P(=O)(O)O)P(=O)(O)O)cc1 (stereo partly drawn) [OFS-1] (X1-G[ξH][ξP]GG[ξP][ξQ]G[βAla]K(X2)-X3)
dependence of fluorescence intensity on OFS-1 concentration (Ctsk [2]; 25 nM human Ctsk, 50 mM sodium acetate pH 5.5, 2.5 mM EDTA, 1 mM DTT, 37 °C, Supplementary Figure S3): depended linearly on the OFS-1 concentration up to 1 μM
catalytic efficiency (kcat/Km) (Ctsk [2]; Ctsk 2.5 nM (Fig. 2), 50 mM NaOAc pH 5.5, 37 °C): 0.97 × 10^5 M-^1 s-^1
fluorescence on exposure to Ctsk (Ctsk [2]; Ctsk 2.5–20 nM, in solution or pre-adsorbed on HAp): strong fluorescence
cleavage efficiency relative to Abz-HPGGPQ-EDN2Ph (less efficient) (Ctsk [2]; OFS-1 vs literature value of Abz-HPGGPQ-EDN2Ph, ref [25] for the comparator): only fourfold less efficiently
time-course of OFS-1 fluorescent activity (Ctsk [3]; OFS-1 0.5 μM, 20 nM Ctsk, in solution, pH 7): fluorescent activity was immediately observed within 10 min and reached a plateau thereafter
OFS-1 fluorescence without enzyme (Ctsk [3]; control lacking enzyme, 2 h incubation): essentially unchanged
time from which distinct in vivo fluorescent signal was detected ([4]; 100 μL of 50 μM OFS-1 retro-orbital, weeks after RPMI-8226-Luc cell injection): 4 wk
detection relative to myeloma cell luminescence ([4]; NSG/BLT humanized mice injected with RPMI-8226-Luc cells): before the co-localized luminescence of the myeloma cells could be detected
in vivo OFS-1 signal relative to tumor site / osteolysis lesions ([4]; another mouse, cervical area, post-mortem micro-CT): extensive osteolysis lesions (arrows), which corresponded to the sentinel OFS-1 signal; also recorded: a strong fluorescent signal was detected at (and extending beyond) the bioluminescent tumor site
in vivo OFS-1 signal in control animals ([4]; physiological level of bone resorption, control n = 1): did not show the OFS-1 signal
Ctsk-dependent fluorescence of HAp-adsorbed OFS-1 (Ctsk [5]): time-course increase of fluorescent intensity; also recorded: Bright Ctsk-dependent fluorescence was again observed
adsorption on HAp and bone mineral [6]: avidly adsorbed by hydroxyapatite (HAp) and bone mineral surfaces; also recorded: strongly and specifically binds to bone surfaces
OFS-1 fluorescent signal in co-culture ([7]; OFS-1 5.0 μM pre-treated HAp wells, osteoclasts + RPMI-8226-Luc): robust activation of OFS-1 fluorescent signals
OFS-1 fluorescent signal compared to solitary osteoclasts ([7]; osteoclasts + RPMI-8226-Luc vs solitary osteoclasts): increased by RPMI-8226-Luc cells
OFS-1 fluorescence without osteoclasts (human osteoclasts; control wells, 5.0 μM OFS-1, not seeded with osteoclasts): not significantly fluorescent
extrinsic fluorescence in water without enzyme [8]: virtually undetectable

NCCC(O)(P(=O)(O)O)P(=O)(O)O [pamidronate]
bone-affinity [1]: high bone-affinity

CC(C)(F)C[C@H](N[C@@H](c1ccc(-c2ccc(S(C)(=O)=O)cc2)cc1)C(F)(F)F)C(=O)NC1(C#N)CC1 [odanacatib]
OFS-1 fluorescent signal in co-culture with odanacatib ([7]; 30 nM odanacatib): effectively inhibited
pit formation by osteoclasts with odanacatib (human osteoclasts; 30 nM odanacatib): pit formation was again observed
osteoclast-induced OFS-1 fluorescence with odanacatib (human osteoclasts; 30 nM odanacatib (Figure S9)): fluorescence was suppressed

HPGGPQ
cleavage by Ctsk (Ctsk [9]; ref [24]): selectively cleaved by Ctsk
Ctsk cleavage site (original peptide) (Ctsk [9]; well-established cleavage site, no reference at this place): Gly-Gly bond

Abz-HPGGPQ-EDN2Ph
catalytic efficiency (Ctsk [10]): 426000 M⁻¹ s⁻¹

Source: paper PMC8137654 (Bioconjugate chemistry, 2021)
